Results: the RNAGym collection of RNA variant scans (doi:10.1101/gad.245936.114)
Variants at the floor of the assay were thinned out.

B1: tRNA (parent)
chain: CUCUCGGUAGCCAAGUUGGUUUAAGGCGCAAGACUUUAAUUUAUCACUACGAAAUCUUGAGAUCGGGCGUUCGACUCGCCCCCGGGAGAUUUUUUCCUCGAGCAA

Variants of: B1
Assay: nonsense suppression (GFP-seq) (ratio to wild type); higher = more function; SUP4oc tRNA, yeast GFP reporter sort-seq
In short: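 Nonsense suppression (GFPSEQ) is the median GFP/RFP ratio of each sorting bin, weighted by the variant's estimated share of cells in that bin and expressed relative to the unmutated parent tRNA. Yeast strains carried genome-integrated variants of an ochre-suppressor tRNA from a library with ~3% random mutations, plus a galactose-driven GFP ochre reporter and RFP, and were grown in raffinose/galactose medium containing 80 mg/L adenine. Cells were sorted into GFP/RFP bins, each bin was Illumina-sequenced (phred ≥30), and variants were kept only with ≥100 reads and ≥30 cells.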

Row | Variant | nonsense suppression
1 | CUCUCGGUAGCCAAGUCGGUUUAAGGCGCAAGACUUUAAUUUAUCACUACGAAACCUUAAGAUCGCGCGUUCGACUCGCCCCCGGGAGAUUUUUUCCUCGAGCAA [U17C U55C G59A G66C] | ≤ 0.026
2 | CUCUCGGUAGCCAAGUCGGUUUAAGGCGCAAGACUUUAAUUUAUCACUACGAAAUCUUGAGAUCGGGCGUUCGACUCGCCCCUGGGAGAUUUUUUCCUCGAGCAA [U17C C83U] | 0.191
3 | CUCUCGGUAGCCAAGUCGGUUUAAGGCCCAAGACUUUAAUUUAUCACUACGAAAUCUUGAGAUCGGGCGUUCGAGUCGCCCCCGGGAGAUUUUUUCCUCGAGCAA [U17C G28C C75G] | 1.02
4 | CUCUCGGUAGCCAAGUCGGUUUAAGGCGCAAGACUUUAAUUUAUCACUACGAAAUCUUGAGAUCGGGCGUUCAACUCGCCCCCGGGAGAUUUUUUCCUCGAGCAA [U17C G73A] | 0.899
5 | CUCUCGGUAGCCAAGUCGGUUAAAGGCGCAAGACUUUAAUUUAUCACUACGAAAUCUUGAGAUCGGGCGUUCGACUCGCCCCCGGGAGAUUUUUUCCUCGAGCAA [U17C U22A] | 0.758
6 | CUCUCGGUAGCCAAGUCGGUUUAAGGCCCAAGACUUUAAUUUAUCACUACGAAUUCUUGAGAUCGGGCGUUCGACUCGCCCCCGGGAGAUUUUUUCCUCGAGCAA [U17C G28C A54U] | 0.219
7 | CUCUCGGUAGCCAAGUCGGUUUAAGGCACAAGACUUUAAUUUAUCACUACGAAAUCUUGACAUCGGGCGUUCGACUCGCCCCCGGGAGAUUUUUUCCUCGAGCAA [U17C G28A G61C] | 0.716
8 | CUCUCGGUAGCCAAGUCGGUGUAAGGCGCAAGACUUUAAUUUAUCACUACGAAAUCUUGAGAUCGGGCGUUCGACUCGCCCCCGGGAGAUUUUUUCCUCGAGCAA [U17C U21G] | 0.801
9 | CUCUCGGUAGCCAAGUGGGUUUAAGGCGCAAGACUUUAAUUUAUCACUACGAAAUCUUGAGAUCGGGCGUUCGACUCGCCCCCGGGAGAUUUUUUCCUCGAGCAA [U17G] | 0.999
10 | CUCUCGGUAGCCAAGUCGGUUUAAGGCUCCAGACUUUAAUUUAUCACUACGAAAUCUUGAGAUCGGGCGUUCGACUCGCCCCCGGGAGAUUUUUUCCUCGAGCAA [U17C G28U A30C] | ≤ 0.026
11 | CUCUCGGUAGCCAAGUCGGGUUAAGGCGCAAGACUUUAAUUUAUCACUACGAAAUCUUGAGAUCGGGCGUUCGACUCGCCCCCGGGAGAUUUUUUCCUCGAGCAA [U17C U20G] | 1.25
12 | CUCUCGGUAGCCAAGUCGGUUUAAGGCGCAAGACUUUAAUUUAUCACUACGAAAUCUUGACAUCGGGCGUUCGACUCGCCCCCGGGAGAUUUUUUCCUCGAGCAA [U17C G61C] | 0.769
13 | CUCUCGGUAGCCAAGUCGGUUUAAGGCGCAAGACUUUAAUUUAUCACUACGAAAUCUUGAAAUCGGGCGUUCGACUCGCCCCCGGGAGAUUUUUUCCUCGAGCAA [U17C G61A] | 0.235
14 | CUCUCGGUAGCCAAGUCGGUUUAAGGCGCAAGACGUUAAUUUAUCACUACGAAAUCUUGACAUCGGGCGUUCGACCCGCCCCCGGGAGAUUUUUUCCUCGAGCAA [U17C U35G G61C U76C] | ≤ 0.026
15 | CUCUCGGUAGCCAAGUCGGUUUAAGGCGCAAGACUUUAAUUUAUCACUACGAAAUCUUGAGAACGGGCGUUCGACUCGCCCCCGGGAGAUUUUUUCCUCGAGCAA [U17C U63A] | 0.197
16 | CUCUCGGUAGCCAAGUCGGUUUAAGGCGCAAGACUUUAAUUUAUCACUACGAAAUCUUGAGACCGGGCGUUCGACUCGCCCCCGGGAGAUUUUUUCCUCGAGCAA [U17C U63C] | 1.18
17 | CUCUCGGUAGCCAAGUCGGUUUAAGGCGCAAGACUUUAAUUUAUCACUACGAAAUCUUGAGAGCGGGCGUUCGACUCGCCCCCGGGAGAUUUUUUCCUCGAGCAA [U17C U63G] | 0.804
18 | CUCUCGGUAGCCAAGUCGGUUUAAGGCGCAAGACUUUAAUUUAUCACUACGAAAUCUUGAGAACGGGCGUUGGACUCGCCCCCGGGAGAUUUUUUCCUCGAGCAA [U17C U63A C72G] | ≤ 0.026
19 | CUCUCGGUAGCCAAGUCGGUUCAAGGCGCAAGACUUUAAUUUAUCACUACGAAAUCUUGGGAUCGGGCGUUCGACUCGCCCCCGGGAGAUUUUUUCCUCGAGCAA [U17C U22C A60G] | 0.348
20 | CUCUCGGUAGCCAAGUCGGUUUAAGGCGCAAGACUUUAAUUUAUCACUACGAAAUCUUGAGAUCGGGCGUUCGACUCGCCCCCGGGAUAUUUUUUCCUCGAGCAA [U17C G88U] | ≤ 0.026
21 | CUCUCGGUAGCCAAGUCGGUUUAAGGCGCAAGACUUUAAUUUAUCACUACGAAAUCUUGAGAUCGGGCGUUCGACCCGCCCCCGGGAGAUUUUUUCCUCGAGCAA [U17C U76C] | 1.09
22 | CUCUCGGUAGCCAAGUCGGUUUAAGGCGCAAGACUUUAAUUUAUCACUACGAAAUCUUGAGAUCGGGCGUUCGACUCGCCCCCAGGAGAUUUUUUCCUCGAGCAA [U17C G84A] | 0.048
23 | CUCUCGGUAGCCAAGUCGGUUUAAGGCGCAAGACUUUAAUUUAUCACUACGAAACCUUGAGAUCGGGCGUUCGACUCGCCCCCGGGAGAUUUUUUCCUCGAGCAA [U17C U55C] | 0.444
24 | CUCUCGGUAGCCAAGUCGAUUUAAGGGGCAAGACUUUAAUUUAUCACUACGAAAUCUUGAGAUCGGGCGUUCGACUCGCCCCCGGGAGAUUUUUUCCUCGAGCAA [U17C G19A C27G] | ≤ 0.026
25 | CUCUCGGUAGCCAAGUGGGUUUCAGGCGCAAGACUUUAAUUUAUCACUACGAAAUCUUGAGAUCGGGCGUUCGACUCGCCCCCGGGAGAUUUUUUCCUCGAGCAA [U17G A23C] | ≤ 0.026
26 | CUCUCGGUAGCCAAGUCGGUUUAAGGCACAAGACUUUAAUUUAUCACUACGAAAUCUUGAGAUCGGGCGUUCGACUCGCCCCCGGGAGAUUUUUUCCUCGAGCAA [U17C G28A] | 1.09
27 | CUCUCGGUAGCCAAGUCGGUUUAAGGCGCAAGACUUUAAUUUAUCACUACGAAAUCUUGAGAUCGGGCGUUCGAAUCGCCCCCGGGAAAUUUUUUCCUCGAGCAA [U17C C75A G88A] | ≤ 0.026
